GC-A act: GC-A (human) enzyme activation; HEK293 GC-A cells, cGMP TR-FRET, EC30 ANP; 0% at EC30 ANP, 100% saturating ANP; activation, % at 10 µM; hit rate 0.14% among 370,000; in the data active = activation above about 40%
NSD2 HMT inh: blocks human histone methyltransferase NSD2; O96028; NSD2 peptide methylation, AlphaScreen, 120 min; inhibition, % at 12.5 µM; hit rate 0.54% among 310,000; in the data active = inhibition above about 50%
Casp6 inh: caspase-6 (human) enzyme inhibition; P55212; purified caspase-6, Z-VEID-R110 cleavage fluorescence; inhibition, % at 12.5 µM; hit rate 0.53% among 350,000; AID 686996;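 active = mean inhibition across replicates at least about 35%, with every replicate also reaching that limit, limit read from the data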
FN deposit inh: fibronectin deposition inhibition. AH1F fibroblasts, Alexa488-fibronectin deposition fluorescence, overnight. inhibition, % at 12.6 µM. hit rate 0.086% among 350,000. AID 743247;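 active = mean inhibition across replicates of 30% or more, regardless of how many single replicates reach that level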
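test system = AH1F fibroblasts assembling fluorescent fibronectin matrix | quantity = 10000 AH1F cells per well | buffer or medium = DMEM plus 2% serum, read in PBS | doses = single dose, pinned | incubation = 1 h cell attachment, overnight exposure to compound and label | detection = fluorescence at 485 nm excitation, 525 nm emission | read-out basis = inhibition from reduced deposited-fibronectin fluorescence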
NPR2 activator: GC-B (human) receptor activation; P20594; HEK293-GC-B cells, CNP EC30, cGMP TR-FRET; 0% at EC30 CNP, 100% saturating CNP; activation, % at 10 µM; hit rate 0.11% among 370,000; AID 1920062;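 active = activation at 10 µM reaching about 35% in either raw or pattern-adjusted values, limit read from the data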
CaV13 ICDI inh: Primary screen for inhibitors of IQ motif and Ca2+-dependent inactivation inhibitor domain binding in CACNA1D, Förster resonance energy transfer in living cells, … | HEK cells, CFP/YFP FRET ICDI-IQ, plate reader, 10 min; percent FRET-ratio fall versus neutral wells | inhibition, % at 12.3 µM | hit rate 0.098% among 340,000;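 active = mean replicate inhibition of at least 30% and at least 1% of replicates passing that level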
Alpha artifact: interferes with AlphaScreen signal, flagging NSD2 false positives. hit rate 9.4% among 1,500. AlphaScreen artifact counterscreen, preloaded methylated H4 peptide. AC35, µM (titrated, usually from 10 µM). shares compounds with NSD2 HMT inh; call rule not given here
Of the large screens only hits and unclear results are named; the others gave an inactive call (follow-up assays come after a bar, where shown). Shown are actives, neighbours in structure and some others; about 0.99% of the full set was active somewhere.

CCNc1ccccc(C(=O)/C=C/c2ccc3c(c2)OCO3)c1=O	NSD2 HMT inh 66 (no result: Casp6 inh, FN deposit inh, CaV13 ICDI inh) | Alpha artifact inactive
COc1cc2c(oc(=O)c3cc(C)cc(OC)c32)c2c(C3OC(C)C(O)C(C)(O)C3O)ccc(O)c12 (stereo unspecified)	NSD2 HMT inh 86 | Alpha artifact inactive
Cn1cnc([N+](=O)[O-])c1S(=O)(=O)Oc1ccccc1	none (no result: NSD2 HMT inh)
Cc1ccc(S(=O)(=O)N(C)C[C@@H]2Oc3ncc(-c4ccccc4)cc3C(=O)N([C@H](C)CO)C[C@H]2C)cc1	none (no result: GC-A act, NSD2 HMT inh, NPR2 activator, CaV13 ICDI inh)
C[C@@H]1CN([C@H](C)CO)C(=O)c2cc(NC(=O)CCCCCC(=O)Nc3ccccc3N)ccc2O[C@H]1CN(C)C(=O)NC1CCCCC1	none (no result: GC-A act, NSD2 HMT inh, FN deposit inh, NPR2 activator, CaV13 ICDI inh)
CO[C@@H]1CN(C)C(=O)c2cc(NC(C)=O)ccc2OC[C@H](C)N(C(=O)CC2CC2)C[C@H]1C	none (no result: GC-A act, NSD2 HMT inh, NPR2 activator, CaV13 ICDI inh)
CNCc1ccccc1OCc1ccc(F)cc1	NSD2 HMT inh 60 | Alpha artifact inactive
COc1ccccc1N=Nc1ccc(O)c2ncccc12	NSD2 HMT inh 94.3, Casp6 inh 53.9 | Alpha artifact inactive
Nc1c(C(=O)CCC(=O)O)oc2ccc(Cl)cc12	none (no result: NSD2 HMT inh)
O=C(O)CCCN1C(=O)/C(=C/C=C/c2ccco2)SC1=S	NSD2 HMT inh 110, Casp6 inh 82 | Alpha artifact inactive
CC(=O)Nc1ccc2c(c1)C(=O)N(C)[C@H]1CC[C@@H](CC(=O)NCc3ccccc3)O[C@@H]1CO2	none (no result: GC-A act, NSD2 HMT inh, NPR2 activator, CaV13 ICDI inh)
COc1ccc(N(CC(=O)NCCSc2ccccn2)S(C)(=O)=O)cc1	NSD2 HMT inh 127 (no result: FN deposit inh) | Alpha artifact inactive
COc1cccc(S(=O)(=O)N[C@H]2CC[C@@H](CCn3cc(-c4ccc(F)cc4)nn3)O[C@H]2CO)c1	none (no result: GC-A act, NSD2 HMT inh, NPR2 activator, CaV13 ICDI inh)
CCC(C)NCCCOc1cc(Cl)ccc1Cl (stereo unspecified)	NSD2 HMT inh 52.5 (no result: Casp6 inh) | Alpha artifact inactive
O=C(Nc1ccc(S(=O)(=O)Nc2ncccn2)cc1)C1CC(=O)N(c2ccc(Cl)cc2)C1 (stereo unspecified)	NSD2 HMT inh 76 | Alpha artifact inactive
C[C@@H]1CN([C@@H](C)CO)C(=O)c2cc(NS(=O)(=O)c3cccs3)ccc2O[C@H]1CN(C)C(=O)NC1CCCCC1	none (no result: GC-A act, NSD2 HMT inh, Casp6 inh, NPR2 activator, CaV13 ICDI inh)
CCn1c(O)c(/C=N/n2cnnc2)sc1=S	NSD2 HMT inh 67 (no result: Casp6 inh, FN deposit inh) | Alpha artifact inactive
COCC(=O)N(C)C[C@H]1Oc2cc(C#CCC(C)C)ccc2S(=O)(=O)N([C@H](C)CO)C[C@@H]1C	none (no result: GC-A act, NSD2 HMT inh, NPR2 activator, CaV13 ICDI inh)
C[C@@H]1CN([C@@H](C)CO)C(=O)c2cccc(NC(=O)c3ccncc3)c2O[C@H]1CN(C)C	none (no result: GC-A act, NSD2 HMT inh, FN deposit inh, NPR2 activator, CaV13 ICDI inh)
O=C1c2cccc3c([N+](=O)[O-])ccc(c23)C(=O)N1CCc1ccccn1	none
CC(=O)N1CCc2cc(Br)cc(S(=O)(=O)NCCCN(C)Cc3ccccc3)c21	NSD2 HMT inh 125.4 | Alpha artifact inactive
COc1ccc(NC(=O)Nc2ccc3c(c2)[C@H]2C[C@@H](CC(=O)NCc4ccc5c(c4)OCO5)O[C@@H](CO)[C@H]2O3)cc1	none (no result: GC-A act, NSD2 HMT inh, NPR2 activator, CaV13 ICDI inh)
O=C(Oc1ccc2[nH]cc(CCN3C(=O)c4ccccc4C3=O)c2c1)c1ccco1	none (no result: FN deposit inh)
Cc1cc(C)c(NC(=S)N(C)C)cc1C	NSD2 HMT inh 56 | Alpha artifact inactive
c1ccc(CN2CCN(c3nc(-c4ccccc4)nc(-n4ccnc4)n3)CC2)cc1	NSD2 HMT inh 63 (no result: GC-A act, Casp6 inh, FN deposit inh, NPR2 activator, CaV13 ICDI inh) | Alpha artifact inactive
C[C@H](NC(=O)C[C@@H]1CC[C@H]2[C@@H](COC[C@H](O)CN2C(=O)Nc2cccc(Cl)c2)O1)c1ccccc1	none (no result: GC-A act, NSD2 HMT inh, Casp6 inh, NPR2 activator, CaV13 ICDI inh)
CC(C)C(=O)C1=Cc2cc([N+](=O)[O-])ccc2OC1N1CCOCC1 (stereo unspecified)	none
CCC(=O)N1[C@H](CO)[C@@H]2c3ccccc3N(C(=O)CC(F)(F)F)C[C@@H]21	none (no result: GC-A act, NSD2 HMT inh, FN deposit inh, NPR2 activator, CaV13 ICDI inh)
CCOC(=O)N1CCN(C2=Nc3cccc4cccc2c34)CC1	NSD2 HMT inh 71 (no result: Casp6 inh, FN deposit inh, CaV13 ICDI inh) | Alpha artifact inactive
NC(=O)c1oc2ccc(Cl)cc2c1N	NSD2 HMT inh 95 (no result: Casp6 inh, FN deposit inh, CaV13 ICDI inh) | Alpha artifact inactive
CC(/C=C/c1ccco1)=N\NC(=O)c1cccnc1	none (no result: Casp6 inh)
CCn1cc(/C=N\NC(=O)C2(C)CC2(Cl)Cl)c(C)n1 (stereo unspecified)	NSD2 HMT inh 63 (no result: Casp6 inh, FN deposit inh) | Alpha artifact inactive
